Wee1 stabilizer – inhibitors of human Wee1 degradation | P30291 | HeLa Luc-Wee1K328M stability, luciferase luminescence; 100% = proteasome inhibitor MG132 effect | reporter increase, % at 5 µM | hit rate 1.2% among 220,000 | AID 1321;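 active = activation above the mean of all tested compounds plus 3 SD, set per screening run, cut at about 8.8% in these data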;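 note: cells exposed to compound for 20 h before luminescence read; 0% = DMSO alone and 100% = MG132 at 30 µM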
Rad51 HR inh – blocks human Rad51 in homologous recombination; Q06609; hRad51 DNA strand exchange, fluorescence dequenching; inhibition, % at 10 µM; hit rate 0.085% among 200,000; AID 1385;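 active = inhibition above 40% at the single screening dose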;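 note: 0% = DMSO control wells and 100% = blanks with heterologous ssDNA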
Target sequence (Q06609 whole entry, looked up): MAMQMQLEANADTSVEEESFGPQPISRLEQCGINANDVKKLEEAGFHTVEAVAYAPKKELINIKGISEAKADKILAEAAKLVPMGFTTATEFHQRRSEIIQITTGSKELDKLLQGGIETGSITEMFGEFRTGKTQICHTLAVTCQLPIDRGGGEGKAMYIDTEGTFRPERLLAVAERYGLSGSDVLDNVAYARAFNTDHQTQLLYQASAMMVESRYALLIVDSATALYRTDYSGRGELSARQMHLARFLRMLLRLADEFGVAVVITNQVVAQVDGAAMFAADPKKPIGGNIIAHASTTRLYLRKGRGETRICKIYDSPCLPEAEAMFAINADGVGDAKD
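Material: Human Rad51 nucleoprotein filaments preassembled on unlabelled ssDNA | Also added: Labelled 47-mer dsDNA for strand exchange | Dosing: Single dose, 10 µM final compound | Schedule: 30-min compound preincubation and 15-min exchange, both room temperature | Technique: Fluorescence dequenching at 485/520 nm | Measure: Percent inhibition relative to plate controls and blanks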
DNA FID counter – fluorescent intercalator displacement, NS3 helicase counter-screen. DNA fluorescent intercalator displacement, fluorescence. inhibition, % at 7.9 µM. hit rate 0.17% among 290,000; in the data active = inhibition above about 37%;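 note: 0% = vehicle and 100% = reference compound; higher means more ethidium bromide displaced from hairpin DNA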
RBBP9 inh – human RBBP9 hydrolase inhibition; O75884; recombinant RBBP9, FP-Rh probe fluorescence polarization; inhibition, % at 7.94 µM; hit rate 0.2% among 220,000; AID 1515;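 active = inhibition above the campaign mean of all tested compounds plus 3 SD, cut at about 14% in these data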;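 note: plate controls were DMSO wells with RBBP9 for no effect and wells lacking RBBP9 protein for full effect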
Target sequence (O75884 whole entry, looked up): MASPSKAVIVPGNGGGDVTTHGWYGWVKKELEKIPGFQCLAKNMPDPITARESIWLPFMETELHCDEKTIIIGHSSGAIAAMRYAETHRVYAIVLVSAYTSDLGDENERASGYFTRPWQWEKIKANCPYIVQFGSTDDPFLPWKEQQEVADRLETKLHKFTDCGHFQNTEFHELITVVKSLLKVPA
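Material: RBBP9 protein. Amount: RBBP9 at 2.5 µM in dispensed solution, before mixing. Schedule: 30 min then 45 min, 25 °C. Medium: Tris buffer pH 8.0, NaCl, Pluronic. Measured by: fluorescence polarization. Measure: percent inhibition from mP, scaled between DMSO and no-protein wells. Replication: one well per compound.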
* marks the source's active call; other numbers are inactive results; nt = no result given. Hits are enriched below; roughly 1.2% of the tested compounds scored in any of these assays.

SMILES	Wee1 stabilizer	Rad51 HR inh	DNA FID counter	RBBP9 inh
CCN1CCN(c2oc(COc3ccc(Cl)cc3)nc2C#N)CC1	9.1*	nt	-2	-4
CCCCNC(=S)N(CCCN(C)C)Cc1cc2cc3c(cc2[nH]c1=O)OCO3	nt	nt	3	nt
CN(NS(=O)(=O)c1ccc(Cl)cc1)c1cnn(C)c(=O)c1Cl	9.9*	12	-2	0
COc1ccc(Nc2ccnc3ccccc23)cc1	-1	1	4	-5
COc1cc2cc(C(=O)N3CCOCC3)cc(-c3ccc(C)cc3)c2cc1OC	nt	nt	-30	nt
CN1CCN(C(=O)/C(C#N)=C/c2ccc(OC(F)F)cc2)CC1	1	44*	-1	5
Cc1ccc2c(c1)-c1ncc(C(=O)c3cc(Br)ccc3O)cc1CO2	5	13	-1	-21
N/C(=N\OC(=O)Cc1ccc(Cl)cc1)c1ccncc1	8.9*	2	-11	-4
Cc1cc(C)c2c(n1)SCC(=O)N2CC(=O)Nc1ccc(F)cc1	nt	nt	-11	nt
CC1=CC(=O)C=C(C)C1=NOC(=O)/C=C\c1ccccc1	-1	9	5	-3
Cc1nc(NC(=O)/C=C/c2ccco2)sc1C	8.9*	-5	0	-5
CC(C)(C)C(=O)NC(=S)Nc1ccccc1C(N)=O	11*	10	3	4
Nn1c(COc2ccccc2F)nnc1SCC(=O)NC1CCCC1	nt	nt	-3	nt
COc1ccc(OC)c(/C=C2\SC(N3CCCCC3)=NC2=O)c1	nt	nt	-29	nt
Cc1nn(CC(=O)NCCCN2CCCCC2)c(=O)c2cc(-c3ccccc3)nn12	nt	nt	22	nt
COC(=O)c1cc(C(=O)Nc2ccc(Cl)cn2)cc([N+](=O)[O-])c1	9.0*	2	2	-9
CN(CC(=O)NCc1cccs1)CC(=O)Nc1ccc(F)c(F)c1F	nt	nt	-11	nt
O=C(CCCCCNc1nc(=S)[nH]c2ccccc12)NCCc1ccccc1	1	0	-6	2
CCC(CO)NCc1ccc(OCC(=O)Nc2cccc(C(F)(F)F)c2)c(OC)c1 (configuration not stated)	0	11	19	1
Cc1cccc(NC(=O)c2cnc3ccccn3c2=O)c1	0	-3	-3	1
CSc1nnc(-c2cccc(NC(=O)c3ccccc3)c2)n1C	9.4*	1	-11	-2
O=C(Oc1ccc(-c2cnc3ccccc3n2)cc1)c1cccc([N+](=O)[O-])c1	3	-4	2	-6
Cc1ccc(-n2c(SCc3ccc(C(=O)O)cc3)nnc2-c2ccncc2)cc1	-3	19	-27	-6
Cn1c(=O)c2c(nc(N3CCN(Cc4ccccc4)CC3)n2CCCc2ccccc2)n(C)c1=O	10*	-3	-26	-1
CCN1CCN(Cc2ccc(NC(=O)c3ccc(C)c(NC(=O)c4ccno4)c3)cc2C(F)(F)F)CC1	nt	3	nt	nt
SMILES	Wee1 stabilizer	Rad51 HR inh	DNA FID counter	RBBP9 inh
Cc1cc(NC(=O)c2ccccc2)sc1C	6	-4	3	-7
CCn1nnc(NC(=O)c2cccc(-c3cc4ccccc4oc3=O)c2)n1	2	51*	-24	2
CN(C)Cc1cc(C(C)(C)c2cc(CN(C)C)c(O)c(CN(C)C)c2)cc(CN(C)C)c1O	0	-1	38*	-3
O=C(O)C=C(Br)Br	nt	nt	0	nt
O=C(COc1cccc2cccnc12)N/N=C1\SCC(=O)N1Cc1ccco1	-2	-4	-15	-6
O=C(NC1CC1)c1ccc2c(Cl)c3c(nc2c1)CCCC3	3	-8	-29	-5
CCOC(=O)N/N=C/C=C/c1ccccc1[N+](=O)[O-]	9.2*	5	1	-2
O=C(CCn1c(=S)oc2ccccc21)NCCC1=CCCCC1	11*	nt	-4	11
CCS(=O)(=O)Nc1cccc(C2=NN(S(=O)(=O)c3ccc(C)cc3)C(c3ccco3)C2)c1 (configuration not stated)	0	32	-18	-8
CCc1ccccc1NC(=S)N(CCCN(C)C)Cc1cc2cc3c(cc2[nH]c1=O)OCO3	0	27	43*	1
O=C(NC(=O)c1ccccc1O)c1ccc(C(F)(F)F)cc1	9.1*	13	0	1
CCc1ccc(OCCNC(=O)c2ccc(S(=O)(=O)N(C)C)cc2)cc1	9.9*	0	-20	-12
C/C(=C\C(=O)c1ccccc1)Nc1ccc(O)cc1	1	2	-28	12
O=C(Nc1ccc(Cn2ccnc2)cc1)c1cccc(C(F)(F)F)c1	nt	nt	3	nt
Cc1cccc(NC(=S)N(CCCN(C)C)Cc2cc3cc4c(cc3[nH]c2=O)OCO4)c1	2	2	38*	-2
CCOC(=O)C1CCN(c2ncnc3c2cnn3-c2ccc(OC)cc2)CC1	9.1*	nt	-24	4
CS(=O)(=O)N1CCN=C1SCc1ccc([N+](=O)[O-])cc1	9.1*	-3	3	2
O=C(CCCc1c[nH]c2ccccc12)NCC1COc2ccccc2O1 (configuration not stated)	-3	nt	-16	3
O=C(NC(=S)Nc1ccc(F)cc1)c1ccc2c(c1)OCCO2	9.5*	-7	-2	-4
NS(=O)(=O)c1ccc(Nc2nc(-c3ccc(O)cc3)cs2)cc1	1	6	-3	-1
Cc1cc(=O)oc2cc(OCC(=O)NCc3ccco3)ccc12	1	-6	94*	-6
C=CCNc1ncnc2sc(SC)nc12	10*	3	-3	-2
CCOc1ccc(-c2ccc(SCC)nn2)cc1	9.0*	-4	-16	-8
COc1cc2c(cc1OC)CN(CC(=O)Nc1cccc(C(F)(F)F)c1)CC2	nt	nt	-9	nt
CCS(=O)(=O)N1CCC(C(=O)NCCCOC)CC1	10*	4	-5	-10
SMILES	Wee1 stabilizer	Rad51 HR inh	DNA FID counter	RBBP9 inh
CNc1nc(C)c(C(=O)OCC(=O)OC)s1	-1	-5	37*	-7
O=C(NCc1ccccc1Cl)c1cc2ccccc2oc1=O	nt	nt	-4	nt
C=CCc1cc(/C=C/c2nc(O)c([N+](=O)[O-])c(=O)[nH]2)cc(OC)c1O	9.0*	-12	-12	-3
CCn1c(COc2ccc(OC)cc2)nnc1SCc1nc2ccccc2c(=O)[nH]1	9.8*	10	-1	-9
CCN(CC)CCNc1nc(SC)nc2sc3c(c12)CCN(C)C3	nt	nt	27	nt
Cc1cccc(N2CCN(C3CCCCC3NS(=O)(=O)c3ccccc3)CC2C)c1 (configuration not stated)	nt	nt	20	nt
O=C(c1ccc(S(=O)(=O)N2CCOCC2)cc1)N1CCc2ccccc21	nt	nt	-20	nt
CCn1c(COc2ccccc2OC)nnc1SCC#N	10*	-9	-4	-5
CCCCn1c(SCC(=O)Nc2cccc(C)n2)nnc1-c1ccco1	9.1*	0	-35	-12
CCC1CCc2c(sc(NC(=O)CSc3nc(-c4ccco4)cc(C(F)(F)F)n3)c2C#N)C1 (configuration not stated)	-4	3	1	-8
